This note sets out measurements from PMC9289880 (Journal of Medicinal Chemistry, 2022).

pEC50, pIC50: −log10 of the molar value. Read-outs that look alike come from different tables or passages of the source. *1 amine or outer side, *2 acyl side, *3 side chain or, on linkers, in order; H or OH if unused. Where a SMILES comes first, the peptide text is derived from it. Bridges are numbered along the chain shown (N, C = ends). [ ]: non-standard residue; d: D form. Pro(trans-3-OAllyl) = C=CCO[C@H]1CCN[C@@H]1C(=O)O; Pro(3R-Ph) = O=C(O)[C@H]1NCC[C@@H]1c1ccccc1; Bip = N[C@@H](Cc1ccc(-c2ccccc2)cc1)C(=O)O; d(αMeS) = C[C@@](N)(CO)C(=O)O; Ahp(2) = CCCCC[C@H](N)C(=O)O; αMeS = C[C@](N)(CO)C(=O)O; CH2 = C([*:1])[*:2]

One data set deals with KRAS^G12D (Homo sapiens, UniProt P01116, G12D). Briefly: SOS-catalyzed guanine nucleotide exchange. It is filed as biochemical.
Chain of KRAS^G12D (P01116 1-188 isoform P01116-2 G12D): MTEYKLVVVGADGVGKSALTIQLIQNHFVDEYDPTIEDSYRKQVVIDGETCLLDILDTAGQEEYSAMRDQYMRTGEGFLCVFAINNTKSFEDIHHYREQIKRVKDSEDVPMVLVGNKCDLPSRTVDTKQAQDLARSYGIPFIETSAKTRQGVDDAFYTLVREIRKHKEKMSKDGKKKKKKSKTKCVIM
The test system of a further data set is pERK, AsPC-1 cells. Briefly: AlphaScreen pERK assay in AsPC-1 cells. It is filed as cell-based. The following applies: for pIC50: pERK. In a few lines:
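AsPC-1 cells grown in RPMI 1640 (GlutaMAX, HEPES) with 10% FBS and penicillin/streptomycin. Seeded at 15 000 cells/well and held overnight at 37 °C, 5% CO2, then switched to serum-free medium. Compound dose-response series added acoustically, then incubated 2 and 18 h. Cells washed with DPBS and lysed with protease inhibitors. pERK (615 nm) and total ERK (535 nm) read by AlphaScreen SureFire multiplex. pERK/total ERK ratio fitted to 4-parameter logistic.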
On the technique in general: Bead proximity is the source of the signal in Alpha formats.

Data set [1] in a line: Cell homogenate stability assay. The data set is classed as in vitro ADME. To be noted: human; for half-life at 1 µM: HeLa cell homogenate. The gist of the method: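 HeLa cells suspended at 1 × 10^6 cells/mL, probe-sonicated on ice until homogeneous, then frozen at −20 °C until use. Peptides incubated with the homogenate (1 × 10^6 cells/mL equivalent). Loss of parent peptide over increasing time quantified by LC-MS/MS.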

The test system of a further data set is HeLa cells. The data set can be described thus: NanoClick cell permeability assay. The data set is classed as in vitro ADME, Human.
The next data set deals with AsPC-1 cells. Briefly: LDH release. The following applies: 18 h LDH release assay. It is filed as cell-based. In a few lines:
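AsPC-1 cells seeded at 15 000/well overnight, then dosed with a compound titration in serum-free medium at 37 °C, 5% CO2. At 18 h post dose, part of the medium was transferred and mixed 1:1 with CytoTox-ONE reagent. Plates shaken 45 min at ambient temperature and fluorescence read (ex 560/em 590 nm). Dose-response curves fitted to 4-parameter logistic.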
On the technique in general: LDH in the medium is a marker of cell lysis.

Another data set deals with pERK, A375 cells. The data set can be described thus: AlphaScreen pERK counter screen in A375 cells. It is filed as cell-based.
[2] abbreviates: read-out: AlphaScreen (AsPC-1) 2 h IC50, AsPC-1, 2 h.
Where [3] appears, read: read-out: AlphaScreen (AsPC-1) 18 h IC50, AsPC-1, 18 h.
[4] abbreviates: read-out: NanoClick (HeLa) 4 h EC50, 4 h.
Where [5] appears, read: read-out: NanoClick (HeLa) 18 h EC50, 18 h.

What is called pIC50 is −log10 of the IC50, conventionally taken in molar units. As usually defined, the half-life is how long it takes for the measured level to halve. In general, pEC50 refers to the negative decadic logarithm of the EC50, by convention in mol/L.

As for `C=CCO[C@H]1CCN2C(=O)[C@H](NC(=O)[C@H](CCCNC(=N)N)NC(=O)[C@H](CCCNC(=N)N)NC(C)=O)CSCSC[C@@H](C(=O)N[C@@H](CCCNC(=N)N)C(=O)N[C@@H](CCCNC(=N)N)C(N)=O)NC(=O)[C@H](C(C)C)NC(=O)[C@@H]3CCCN3C(=O)[C@H](CC(=O)O)NC(=O)[C@H](Cc3ccc(O)cc3)NC(=O)[C@H](CO)NC(=O)[C@H]([C@@H](C)CC)NC(=O)[C@H](Cc3ccc(-c4ccccc4)cc3)NC(=O)[C@H](CC(C)C)NC(=O)[C@H]12` [5-02, Ac-RR-cyclo(c(methylene)-Prot3OAl-L-Bip-ISYDPVC)-RR-NH2] (Ac-RR[dC][Pro(trans-3-OAllyl)]L[Bip]ISYDPVCRR-NH2; linker 3-13 via CH2), the negative logarithm of the IC50 (pIC50) on KRAS^G12D is > 9.00; in the data set on pERK, AsPC-1 cells (setting [2]), 4.55; in the data set with pERK, AsPC-1 cells (setting [3]), < 4.30.

For the molecule `CCCCC[C@@H]1NC(=O)[C@@H]2CCCN2C(=O)[C@H](CC(=O)O)NC(=O)[C@H](Cc2ccc(O)cc2)NC(=O)[C@H](CO)NC(=O)[C@H]([C@@H](C)CC)NC(=O)[C@H](Cc2ccc(-c3ccccc3)cc2)NC(=O)[C@H](CC(C)C)NC(=O)[C@@H]2[C@@H](c3ccccc3)CCN2C(=O)[C@H](NC(=O)[C@H](CCCNC(=N)N)NC(=O)[C@H](CCCNC(=N)N)NC(C)=O)CSCSC[C@@H](C(=O)N[C@@H](CCCNC(=N)N)C(=O)N[C@@H](CCCNC(=N)N)C(N)=O)NC1=O` [5-03, Ac-RR-cyclo(c(methylene)-Prot3Ph-L-Bip-ISYDP-Ahp-C)-RR-NH2] (Ac-RR[dC][Pro(3R-Ph)]L[Bip]ISYDP[Ahp(2)]CRR-NH2; linker 3-13 via CH2), the pIC50 at KRAS^G12D is > 9.00; in the data set on pERK, AsPC-1 cells (setting [2]) it was 5.17; in the data set with pERK, AsPC-1 cells (setting [3]) it was 4.54. Also, the half-life at 1 µM in data set [1] is > 6.2 h.

With `C=CCO[C@H]1CCN2C(=O)[C@H](NC(=O)[C@H](CCCNC(=N)N)NC(=O)[C@H](CCCNC(=N)N)NC(C)=O)CSCSC[C@@H](C(=O)N[C@@H](CCCNC(=N)N)C(=O)N[C@@H](CCCNC(=N)N)C(N)=O)NC(=O)[C@H](CCCCC)NC(=O)[C@@H]3CCCN3C(=O)[C@H](CC(=O)O)NC(=O)[C@H](Cc3ccc(O)cc3)NC(=O)[C@H](CO)NC(=O)[C@H]([C@@H](C)CC)NC(=O)[C@H](Cc3ccc(-c4ccccc4)cc3)NC(=O)[C@H](CC(C)C)NC(=O)[C@H]12` [5-04, Ac-RR-cyclo(c(methylene)-Prot3OAl-L-Bip-ISYDP-Ahp-C)-RR-NH2] (Ac-RR[dC][Pro(trans-3-OAllyl)]L[Bip]ISYDP[Ahp(2)]CRR-NH2; linker 3-13 via CH2), the pIC50 was > 9.00 against KRAS^G12D and < 4.30 in the data set with pERK, AsPC-1 cells (setting [3]).

Regarding `CC[C@H](C)[C@@H]1NC(=O)[C@H](Cc2ccc(-c3ccccc3)cc2)NC(=O)[C@H](CC(C)C)NC(=O)[C@@H]2[C@@H](c3ccccc3)CCN2C(=O)[C@H](NC(=O)[C@H](CCCNC(=N)N)NC(=O)[C@H](CCCNC(=N)N)NC(C)=O)CSCSC[C@@H](C(=O)N[C@@H](CCCNC(=N)N)C(=O)N[C@@H](CCCNC(=N)N)C(N)=O)NC(=O)[C@H](C(C)C)NC(=O)[C@@H]2CCCN2C(=O)[C@H](CC(=O)O)NC(=O)[C@H](Cc2ccc(O)cc2)NC(=O)[C@H](CO)NC1=O` [peptide 5-01, Ac-RR-cyclo(c(methylene)-Prot3Ph-L-Bip-ISYDPVC)-RR-NH2] (Ac-RR[dC][Pro(3R-Ph)]L[Bip]ISYDPVCRR-NH2; linker 3-13 via CH2), the negative logarithm of the IC50 (pIC50) on KRAS^G12D is > 9.00; in the data set with pERK, AsPC-1 cells (setting [2]), 5.48; in the data set on pERK, AsPC-1 cells (setting [3]) it was 4.48. The half-life at 1 µM in data set [1] is > 6.2 h.

For the molecule `CC[C@H](C)[C@@H]1NC(=O)[C@H](Cc2ccc(-c3ccccc3)cc2)NC(=O)[C@H](CC(C)C)NC(=O)[C@@H]2[C@@H](c3ccccc3)CCN2C(=O)[C@H](NC(=O)[C@H](CCCNC(=N)N)NC(=O)[C@H](CCCNC(=N)N)NC(=O)[C@H](CCCCN=[N+]=[N-])NC(C)=O)CSCSC[C@@H](C(=O)N[C@@H](CCCNC(=N)N)C(=O)N[C@@H](CCCNC(=N)N)C(N)=O)NC(=O)[C@H](C(C)C)NC(=O)[C@@H]2CCCN2C(=O)[C@H](CC(=O)O)NC(=O)[C@H](Cc2ccc(O)cc2)NC(=O)[C@H](CO)NC1=O` [peptide 6, Ac-Lys(N3)-RR-cyclo(c(methylene)-Prot3Ph-L-Bip-ISYDPVC)-RR-NH2], the pIC50 against KRAS^G12D was > 9.00; with pERK, AsPC-1 cells (setting [2]) it was 5.57; in the data set with pERK, AsPC-1 cells (setting [3]), 4.72. For the same molecule, on KRAS^G12D, the “SOS GNE potency / binding, in words” value is recorded as “subnanomolar”. The half-life at 1 µM in data set [1] is > 6.2 h. In addition, the “NanoClick permeability at 4 h, in words” value in the data set with HeLa cells is “limited permeability”. Moreover, the “NanoClick permeability at 18 h, in words” value with HeLa cells was “much-increased permeability”. The pEC50 in the data set on HeLa cells (setting [4]) was 5.14; with HeLa cells (setting [5]) it was 6.70. The “fold improved cellular activity at 2 h versus 18 h” value in the data set with pERK, AsPC-1 cells (AsPC-1 pERK) is listed as 6 fold.

As for `CC[C@H](C)[C@@H]1NC(=O)[C@H](Cc2ccc(-c3ccccc3)cc2)NC(=O)[C@H](CC(C)C)NC(=O)[C@@H]2[C@@H](c3ccccc3)CCN2C(=O)[C@H](NC(=O)[C@@H](CCCNC(=N)N)NC(=O)[C@@H](CCCNC(=N)N)NC(C)=O)CSCSC[C@@H](C(=O)N[C@H](CCCNC(=N)N)C(=O)N[C@H](CCCNC(=N)N)C(N)=O)NC(=O)[C@H](C(C)C)NC(=O)[C@@H]2CCCN2C(=O)[C@H](CC(=O)O)NC(=O)[C@H](Cc2ccc(O)cc2)NC(=O)[C@](C)(CO)NC1=O` [peptide 7, Ac-rr-cyclo(c(methylene)-Prot3Ph-L-Bip-I-aMeS-YDPVC)-rr-NH2] (Ac-[dR][dR][dC][Pro(3R-Ph)]L[Bip]I[αMeS]YDPVC[dR][dR]-NH2; linker 3-13 via CH2), the “SOS GNE potency / binding, in words” value at KRAS^G12D is on record as “subnanomolar”. The half-life in data set [1] (tissue homogenate) is > 6.2 h. For the same molecule, the “LDH release / membrane integrity, in words” value in the data set with AsPC-1 cells was “no LDH release”. Moreover, the pIC50 in the data set on pERK, AsPC-1 cells (setting [2]) is 5.42; in the data set with pERK, AsPC-1 cells (setting [3]), 5.41. The “activity in A375 counter screen, in words” value in the data set with pERK, A375 cells was “no LDH release or activity”.

For `CC[C@@H](C)[C@H]1NC(=O)[C@H](Cc2ccc(-c3ccccc3)cc2)NC(=O)[C@H](CC(C)C)NC(=O)[C@@H]2[C@@H](c3ccccc3)CCN2C(=O)[C@H](NC(=O)[C@@H](CCCNC(=N)N)NC(=O)[C@@H](CCCNC(=N)N)NC(C)=O)CSCSC[C@@H](C(=O)N[C@H](CCCNC(=N)N)C(=O)N[C@H](CCCNC(=N)N)C(N)=O)NC(=O)[C@H](C(C)C)NC(=O)[C@@H]2CCCN2C(=O)[C@H](CC(=O)O)NC(=O)[C@H](Cc2ccc(O)cc2)NC(=O)[C@@](C)(CO)NC1=O` [peptide 8, Ac-rr-cyclo(c(methylene)-Prot3Ph-L-Bip-i-aMeS-YDPVC)-rr-NH2] (Ac-[dR][dR][dC][Pro(3R-Ph)]L[Bip][dI][d(αMeS)]YDPVC[dR][dR]-NH2; linker 3-13 via CH2), the “SOS GNE potency / binding, in words” value at KRAS^G12D is on record as “no response”. Besides, in the data set on pERK, AsPC-1 cells (AsPC-1), the “cellular (pERK) activity, in words” value was “no cellular activity”.

For `CC[C@H](C)[C@@H]1NC(=O)[C@H](Cc2ccc(-c3ccccc3)cc2)NC(=O)[C@H](CC(C)C)NC(=O)[C@@H]2[C@@H](c3ccccc3)CCN2C(=O)[C@H](NC(=O)[C@@H](CCCNC(=N)N)NC(=O)[C@@H](CCCNC(=N)N)NC(=O)[C@H](CCCCN=[N+]=[N-])NC(C)=O)CSCSC[C@@H](C(=O)N[C@H](CCCNC(=N)N)C(=O)N[C@H](CCCNC(=N)N)C(N)=O)NC(=O)[C@H](C(C)C)NC(=O)[C@@H]2CCCN2C(=O)[C@H](CC(=O)O)NC(=O)[C@H](Cc2ccc(O)cc2)NC(=O)[C@](C)(CO)NC1=O` [peptide 9, Ac-Lys(N3)-rr-cyclo(c(methylene)-Prot3Ph-L-Bip-I-aMeS-YDPVC)-rr-NH2], the pIC50 at KRAS^G12D was > 9.00; in the data set on pERK, AsPC-1 cells (setting [2]) it was 5.21; in the data set on pERK, AsPC-1 cells (setting [3]) it was 5.17. For the same molecule, in data set [1], the half-life at 1 µM was > 6.2 h. The pEC50 in the data set with HeLa cells (setting [4]) is 5.83; with HeLa cells (setting [5]), 6.83; with HeLa cells (read-out: NanoClick permeability EC50 at 4 h, 4 h) it was 5.82; with HeLa cells (read-out: NanoClick permeability EC50 at 18 h, 18 h), 6.82.

Turning to `CC[C@H](C)[C@@H]1NC(=O)[C@H](Cc2ccc(O)cc2)NC(=O)[C@H](CC(C)C)NC(=O)[C@@H]2CCCN2C(=O)[C@H](NC(=O)[C@@H](CCCNC(=N)N)NC(=O)[C@@H](CCCNC(=N)N)NC(=O)[C@H](CCCCN=[N+]=[N-])NC(C)=O)CSCSC[C@@H](C(=O)N[C@H](CCCNC(=N)N)C(=O)N[C@H](CCCNC(=N)N)C(N)=O)NC(=O)[C@H](C(C)C)NC(=O)[C@@H]2CCCN2C(=O)[C@H](CC(=O)O)NC(=O)[C@H](Cc2ccc(O)cc2)NC(=O)[C@H](CO)NC1=O` [peptide 10], in the data set on HeLa cells, the “NanoClick permeability at 4 h, in words” value is “no permeability” and the “NanoClick permeability at 18 h, in words” value is on record as “very limited permeability”.
